Laboratory results taken from PubChem BioAssay AID624042 (Vanderbilt High Throughput Screening Facility, 2012).

Target: G protein-activated inward rectifier potassium channel 2 (Homo sapiens) + G protein-activated inward rectifier potassium channel 1 (Homo sapiens) (UniProt P48051+P48549)
Assay: GIRK1/2 activation independent of G-protein coupling, dose response, mechanism study for GIRK activator project, cell-based, HEK-293 hGIRK1/2, pertussis toxin-treated, thallium flux, FluoZin-2 (AID 624042)
Conditions: HEK-293 hGIRK1/2 PTX-treated
Summary of the method: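 Medium: 400 ng/mL PTX during overnight pretreatment; System: PTX-treated HEK-293 rmGlu8/hGIRK1/2 stable cell line; Compound dosing: serial dilution series of test compounds; Reagent: thallium stimulus containing EC20 glutamate; Timing: PTX pretreatment overnight at 37 °C, compounds 4 min before thallium; Technique: thallium-flux fluorescence with FluoZin-2 AM dye, sampled at 1 Hz.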

Chain of G protein-activated inward rectifier potassium channel 2 (Homo sapiens) + G protein-activated inward rectifier potassium channel 1 (Homo sapiens) (P48051 whole entry, looked up): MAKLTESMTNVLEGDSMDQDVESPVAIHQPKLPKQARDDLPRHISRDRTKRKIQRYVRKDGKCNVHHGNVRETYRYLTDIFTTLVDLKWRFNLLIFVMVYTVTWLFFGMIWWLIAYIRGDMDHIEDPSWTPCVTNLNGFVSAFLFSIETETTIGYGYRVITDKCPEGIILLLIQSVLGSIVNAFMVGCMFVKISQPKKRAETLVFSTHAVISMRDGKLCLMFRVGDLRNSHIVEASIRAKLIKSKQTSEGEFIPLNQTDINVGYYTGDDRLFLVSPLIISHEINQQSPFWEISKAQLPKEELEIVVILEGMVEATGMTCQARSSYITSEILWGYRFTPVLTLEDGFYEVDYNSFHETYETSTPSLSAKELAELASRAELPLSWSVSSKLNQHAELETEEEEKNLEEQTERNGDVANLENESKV
Chain of G protein-activated inward rectifier potassium channel 2 (Homo sapiens) + G protein-activated inward rectifier potassium channel 1 (Homo sapiens) (P48549 whole entry, looked up): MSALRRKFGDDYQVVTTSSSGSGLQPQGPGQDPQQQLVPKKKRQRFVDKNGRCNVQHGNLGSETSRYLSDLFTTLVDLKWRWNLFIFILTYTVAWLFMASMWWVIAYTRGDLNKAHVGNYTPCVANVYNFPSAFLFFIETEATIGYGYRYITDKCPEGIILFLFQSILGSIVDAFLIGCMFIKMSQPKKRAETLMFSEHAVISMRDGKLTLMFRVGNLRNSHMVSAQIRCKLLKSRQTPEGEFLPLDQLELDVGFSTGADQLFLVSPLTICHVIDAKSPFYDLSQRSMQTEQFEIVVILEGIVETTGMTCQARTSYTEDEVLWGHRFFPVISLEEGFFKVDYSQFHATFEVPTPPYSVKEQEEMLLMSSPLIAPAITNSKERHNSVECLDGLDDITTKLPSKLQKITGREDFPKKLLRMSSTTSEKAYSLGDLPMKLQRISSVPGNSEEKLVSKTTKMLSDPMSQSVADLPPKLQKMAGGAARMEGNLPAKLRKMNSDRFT

Row | Structure (SMILES) | EC50
1 | Cc1ccc(NC(=O)Cc2ccccc2Cl)cc1S(=O)(=O)N(C)C | 2180 nM
2 | CCOc1ccccc1Nc1nnc(Cc2ccccc2Cl)c(=O)[nH]1 | 1860 nM
3 | Cc1cc(NC(=O)Nc2ccccc2)n(-c2ccccc2)n1 | 3620 nM
4 | Cc1ccc(-c2nnn(CC(=O)NC3CC4CCC3C4)n2)cc1 (centres undefined) | 4220 nM
